{
  "source": "ChEMBL document CHEMBL4610088",
  "about": "“Higginsianins D and E, Cytotoxic Diterpenoids Produced by Colletotrichum higginsianum” (J Nat Prod, 2020)",
  "key": {"HaCaT [1]": {"test_system": "HaCaT", "experiment": "Cytotoxicity against human HaCaT cells at 1 to 10 uM after 72 hrs by MTT assay", "format": "cell-based", "in_short": "(§1)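 Cells cultured in DMEM with 10% FBS at 37 °C, 5% CO2. 2×10^4 cells seeded per well, exposed to 1 or 10 μM compound for 24, 48 and 72 h. MTT (0.5 mg/mL, phenol red-free DMEM) 3 h at 37 °C; formazan dissolved in acidic isopropanol. A570–A630 read; viability = test/control absorbance. Quadruplicate wells, three independent experiments.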"}, "HaCaT [2]": {"test_system": "HaCaT", "experiment": "Cytotoxicity against human HaCaT cells at 10 uM after 48 hrs by MTT assay relative to control", "format": "cell-based", "in_short": "as §1"}, "HaCaT [3]": {"test_system": "HaCaT", "experiment": "Cytotoxicity against human HaCaT cells assessed as reduction in cell viability at 10 uM after 24 hrs by MTT assay relative to control", "format": "cell-based", "in_short": "as §1"}, "HaCaT [4]": {"test_system": "HaCaT", "experiment": "Cytotoxicity against human HaCaT cells assessed as reduction in cell viability at 1 uM after 24 hrs by MTT assay relative to control", "format": "cell-based", "in_short": "as §1"}, "NCI-H1299 [5]": {"test_system": "NCI-H1299", "experiment": "Cytotoxicity against human NCI-H1299 cells at 1 uM after 72 hrs by MTT assay relative to control", "format": "functional", "in_short": "as §1"}, "NCI-H1299 [6]": {"test_system": "NCI-H1299", "experiment": "Cytotoxicity against human NCI-H1299 cells at 10 uM after 72 hrs by MTT assay relative to control", "format": "functional", "in_short": "as §1"}, "HaCaT [7]": {"test_system": "HaCaT", "experiment": "Cytotoxicity against human HaCaT cells at 10 uM after 24 to 72 hrs by MTT assay", "format": "cell-based", "in_short": "as §1"}, "A-431": {"test_system": "A-431", "experiment": "Cytotoxicity against human A431 cells after 72 hrs by MTT assay", "format": "functional, cell-based", "details": "A-431, 72 h", "in_short": "as §1"}},
  "note": "Active and inactive are the calls of the source. No cut-off for these calls is given here.",
  "data": [
    {"smiles": "C=C1CC[C@H]2[C@](C)(CCC=C(C)C)[C@H](O)CC[C@]2(C)[C@@H]1C[C@]1(C(=O)OC)OC(C)=C(C)C1=O", "values": [
      {"measurement": "Activity", "setting": "HaCaT [1]", "value": "Non-Toxic"},
      {"measurement": "Activity", "setting": "HaCaT [2]", "value": "Toxic"},
      {"measurement": "Activity", "setting": "HaCaT [3]", "value": "Non-Toxic"},
      {"measurement": "Activity", "setting": "HaCaT [4]", "value": "Non-Toxic"},
      {"measurement": "Activity", "setting": "NCI-H1299 [5]", "value": "inactive"},
      {"measurement": "Activity", "setting": "NCI-H1299 [6]", "value": "inactive"}
    ]},
    {"smiles": "C=C1CC[C@H]2[C@](C)(CCC=C(C)C)[C@H](O)CC[C@]2(C)[C@@H]1Cc1c(O)c(C)c(C)oc1=O", "values": [
      {"measurement": "Activity", "setting": "HaCaT [7]", "value": "Toxic"}
    ]},
    {"smiles": "C=C1CC[C@H]2[C@](C)(CCC=C(C)C)[C@H](O)CC[C@]2(C)[C@@H]1C[C@@]1(C(=O)OC)OC(C)=C(C)C1=O", "values": [
      {"measurement": "Activity", "setting": "HaCaT [1]", "value": "Non-Toxic"},
      {"measurement": "Activity", "setting": "HaCaT [2]", "value": "Toxic"},
      {"measurement": "Activity", "setting": "HaCaT [3]", "value": 37, "unit": "%"},
      {"measurement": "Activity", "setting": "HaCaT [4]", "value": 40, "unit": "%"},
      {"measurement": "Activity", "setting": "NCI-H1299 [5]", "value": 22, "unit": "%"},
      {"measurement": "Activity", "setting": "NCI-H1299 [6]", "value": 26, "unit": "%"},
      {"measurement": "IC50", "setting": "A-431", "value": 1000, "unit": "nM"}
    ]}
  ]
}
